Test results reported in PubChem BioAssay AID624080 (The Scripps Research Institute Molecular Screening Center, 2012).
Where “and” joins values, the source holds several entries; their conditions need not be identical. Equal entries are not always repeated. Calls of active or inactive are those of the source.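 How the source made its calls: active means compound whose MIC, giving a fourfold drop in bacterial growth, is 10 µM or lower; inactive means the rest.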

Legend:
[1] = tested on: VIM-2 P. aeruginosa PA641 growth with imipenem, OD590; experiment: imipenem potentiation in VIM-2 P. aeruginosa, late-stage follow-up, clinical strain PA641, imipenem synergy, MIC (AID 624080)
Procedure, shortened: (§1)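 Buffer or medium: cation-adjusted Mueller-Hinton broth / Doses: compound two-fold series, checkerboard format / Incubation: ≥18 h at 37 °C, aerobic / Measured by: turbidity by absorbance at 590 nm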

[2] = as above; details: VIM-2 P. aeruginosa PA641 growth with imipenem, OD590; measured here: max imipenem fold potentiation; stronger effect = higher value
Procedure, shortened: as §1

With `CN1CCN(NC(=O)CN2C(=O)/C(=C/c3c(Cl)ccc(Cl)c3Cl)SC2=S)CC1` the MIC [1] was > 50 µM (inactive) and the fold potentiation [2] was 4 and 2.

With `CN1CCN(NC(=O)CN2C(=O)/C(=C/c3c(Cl)ccc(C(F)(F)F)c3Cl)SC2=S)CC1` the MIC [1] was > 50 µM (inactive) and the fold potentiation [2] was 2.

With `CN1CCN(NC(=O)CN2C(=O)/C(=C/c3c(F)cccc3Cl)SC2=S)CC1` the MIC [1] was > 50 µM (inactive).

With `O=C(CN1C(=O)/C(=C/c2c(Cl)ccc(Cl)c2Cl)SC1=S)NN1CCCCC1` the MIC [1] was > 50 µM (inactive).

In the case of `CN1CCN(NC(=O)CN2C(=O)/C(=C/c3c(C(F)(F)F)ccc(Cl)c3Cl)SC2=S)CC1`, the MIC [1] is reported as > 50 µM (inactive) and the fold potentiation [2] is reported as 4.

With `O=C(CN1C(=O)/C(=C/c2c(Cl)ccc(Cl)c2Cl)SC1=S)NN1CCNCC1` the MIC [1] was > 50 µM (inactive) and the fold potentiation [2] was 2.

In the case of `O=C(CN1C(=O)/C(=C/c2c(Cl)cccc2Cl)SC1=S)NN1CCN(C(=O)c2ccccc2)CC1`, the MIC [1] is reported as > 50 µM (inactive).

For `O=C(CN1C(=O)/C(=C/c2c(Cl)ccc(Cl)c2Cl)SC1=S)NCc1ccccn1`, the MIC [1] was > 50 µM (inactive).

For `CN1CCN(NC(=O)CN2C(=O)/C(=C/c3c(F)cccc3C(F)(F)F)SC2=S)CC1`, the MIC [1] was > 50 µM (inactive).

In the case of `CC(C)(C)OC(=O)N1CCN(NC(=O)CN2C(=O)/C(=C/c3c(Cl)cccc3Cl)SC2=S)CC1`, the MIC [1] is reported as > 100 µM (inactive).

With `CN1CCN(NC(=O)CN2C(=O)/C(=C/c3c(Cl)cccc3Cl)SC2=S)CC1` the MIC [1] was > 100 µM (inactive) and the fold potentiation [2] was 2.

With `O=C(CN1C(=O)/C(=C/c2c(Cl)cccc2Cl)SC1=S)NCc1ccccn1` the MIC [1] was > 100 µM (inactive) and the fold potentiation [2] was 2.

In the case of `O=C(CN1C(=O)/C(=C/c2c(Cl)cccc2Cl)SC1=S)NN1CCCCC1`, the MIC [1] is reported as > 100 µM (inactive).

For `CCN(CC)OC(=O)CN1C(=O)/C(=C/c2c(Cl)cccc2Cl)SC1=S`, the MIC [1] was > 100 µM (inactive).

For `CC(C)(C)OC(=O)N1CCN(NC(=O)CN2C(=O)/C(=C/c3c(Cl)ccc(Cl)c3Cl)SC2=S)CC1`, the MIC [1] was > 50 µM (inactive).

In the case of `CN1CCN(C(=O)CN2C(=O)/C(=C/c3c(Cl)ccc(Cl)c3Cl)SC2=S)CC1`, the MIC [1] is reported as > 50 µM (inactive) and the fold potentiation [2] is reported as 4.

In the case of `CC(=O)N1CCN(NC(=O)CN2C(=O)/C(=C/c3c(Cl)cccc3Cl)SC2=S)CC1`, the MIC [1] is reported as > 50 µM (inactive) and the fold potentiation [2] is reported as 2.

For `O=C(CN1C(=O)/C(=C/c2c(Cl)cccc2Cl)SC1=S)NN1CCN(Cc2ccccc2)CC1`, the MIC [1] was > 50 µM (inactive).

With `O=C(O)CN1C(=O)/C(=C/c2c(Cl)cccc2Cl)SC1=S` the MIC [1] was > 100 µM (inactive).

For `O=C(CN1C(=O)/C(=C/c2c(Cl)cccc2Cl)SC1=S)NN1CCNCC1`, the MIC [1] was > 50 µM (inactive) and the fold potentiation [2] was 2.
